Assay results taken from ChEMBL document CHEMBL1122366, “Potential antiatherosclerotic agents. 3. Substituted benzoic and non benzoic acid analogues of cetaben” (1983).

What was measured:
[1] = target: T1, Sterol O-acyltransferase 1 (Rattus norvegicus) (UniProt O70536); test: In vitro inhibition of acyl coenzyme A:cholesterol acyltransferase; parameters: concentration or dose not given beside the values; conditions: concentration not given here
T1 sequence (whole entry): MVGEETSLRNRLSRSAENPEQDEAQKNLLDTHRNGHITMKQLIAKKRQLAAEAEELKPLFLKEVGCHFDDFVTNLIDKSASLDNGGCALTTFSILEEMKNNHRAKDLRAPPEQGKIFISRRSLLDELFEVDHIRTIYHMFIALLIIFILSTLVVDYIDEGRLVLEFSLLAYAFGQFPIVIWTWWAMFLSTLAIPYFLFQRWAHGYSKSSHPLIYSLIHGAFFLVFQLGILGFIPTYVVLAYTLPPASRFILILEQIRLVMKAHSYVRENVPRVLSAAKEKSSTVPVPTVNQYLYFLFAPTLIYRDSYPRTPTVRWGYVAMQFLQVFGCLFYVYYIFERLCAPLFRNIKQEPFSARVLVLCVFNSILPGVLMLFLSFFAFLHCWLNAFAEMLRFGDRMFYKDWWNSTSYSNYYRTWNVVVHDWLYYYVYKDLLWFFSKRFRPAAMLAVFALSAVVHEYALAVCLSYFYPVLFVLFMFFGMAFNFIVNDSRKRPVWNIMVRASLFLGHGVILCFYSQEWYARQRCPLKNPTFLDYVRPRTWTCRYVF
Method in brief: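 Enzyme fatty acyl-CoA:cholesterol acyltransferase (ACAT), assayed in vitro at a single drug concentration of 5.2 μg/mL. The value is the mean percent inhibition of enzyme activity.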

Rattus norvegicus [2] = test: In vivo triglyceride lowering activity when dosed at 0.03 % of the diet; type: functional
Method in brief: (§1)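 Normal rats were dosed in the diet. Serum sterol and triglyceride levels were measured and expressed as the mean percent of control values. Significance versus control was reported at p < 0.05, 0.01 and 0.001.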

Rattus norvegicus [3] = test: In vivo sterol lowering activity when dosed as 0.01 % of the diet; type: functional; method in brief: as §1
Rattus norvegicus [4] = test: In vivo sterol lowering activity when dosed as 0.03 % of the diet; type: functional; method in brief: as §1
Rattus norvegicus [5] = test: In vivo sterol lowering activity at dose of 0.10 % of the diet; type: functional; method in brief: as §1
Rattus norvegicus [6] = test: In vivo triglyceride lowering activity when dosed as 0.01 % of the diet; type: functional; method in brief: as §1
Rattus norvegicus [7] = test: In vivo triglyceride lowering activity dosed at 0.10 % of the diet.; type: functional; method in brief: as §1

Compound | inhibition [1] | serum triglyceride level, percent of control (Rattus norvegicus [2]) | serum sterol level, % of control (Rattus norvegicus [3]) | serum sterol level, percent of control (Rattus norvegicus [4]) | serum sterol level, percent of control (Rattus norvegicus [5]) | serum triglyceride level, percent of control (Rattus norvegicus [6]) | serum triglyceride, percent of control (Rattus norvegicus [7])
CCCCCCCCCCCCCCCCNc1ccc(C(=O)NC(C)=O)cc1 | < 35% | 73% | 93% | <87% | 91% | 86% | 74%
CCCCCCCCCCCCCCCCNc1ccc(SCC(=O)O)cc1 | < 22% | 110% | 92% | 97% | 93% | 72% | 100%
CCCCCCCCCCCCCCCCNc1ccc(C(=O)NC(=O)c2ccccc2)cc1 | 0% | <66% | 91% | <80% | <75% | 76% | <58%
CCCCCCCCCCCCCCCCNc1ccc(C(=O)OCC(=O)O)cc1 | 45% | 91% | 87% | 88% | <83% | 76% | <65%
CCCCCCCCCCCCCCCCNc1ccc(C(=O)N2CCCCCC2)cc1 | < 61% | 90% | 110% | 105% | 106% | 72% | 68%
CCCCCCCCCCCCCCCCNc1ccc(C(=O)COC)cc1 | < 47% | 85% | 88% | 88% | 91% | 77% | <65%
CCCCCCCCCCCCCCCCNc1ccc(C(=O)Oc2ccc(C(=O)O)cc2)cc1 | < 18% | 81% | 105% | 95% | 93% | 98% | 109%
CCCCCCCCCCCCCCCCNc1ccc(C(=O)OCC(O)COC(=O)c2cccnc2)cc1 (centres undefined) | 0% | 83% | 103% | 108% | 84% | 93% | <63%
CCCCCCCCCCCCCCCCNc1ccc(C(=O)NNC(C)=O)cc1 | 21% | <74% | 93% | <83% | 91% | 75% | <66%
CCCCCCCCCCCCCCCCNc1ccc(C(=O)OCC)c(C(=O)OCC)c1 | < 37% | 93% | 98% | 99% | 90% | 86% | <72%
CCCCCCCCCCCCCCCCNc1ccc(C(=O)OCC(C)O)cc1 (centres undefined) | < 19% | <61% | 96% | <82% | <89% | <67% | <59%
CCCCCCCCCCCCCCCCNc1ccc(C(=O)NCCC(=O)O)cc1 | 49% | 78% | <90% | 93% | <86% | 99% | <55%
CCCCCCCCCCCCCCCCNc1ccc(CCC(=O)O)cc1 | 50% | <50% | 88% | <80% | 92% | <59% | <37%
CCCCCCCCCCCCCCCCN(C(C)=O)c1ccc(C(OC(C)=O)C(N)=O)cc1 (centres undefined) | < 40% | 86% | 109% | 111% | 110% | 93% | 89%
CCCCCCCCCCCCCCCCNc1ccc(C(=O)NS(=O)(=O)c2ccc(N)cc2)cc1 | 14% | 87% | 93% | 89% | 105% | 78% | 111%
CCCCCCCCCCCCCCCCN(C=O)c1ccc(C(=O)O)cc1 | 12% | 100% | <89% | 96% | 105% | 77% | 78%
CCCCCCCCCCCCCCCCNc1ccc(C(=O)C(C)(C)C(=O)OCC)cc1 | 0% | <65% | 94% | 103% | 90% | 101% | 101%
